# Compounds with a hit are over-represented: about 1.7% of the library has one in this group of screens.
# SKKanGAS inh – S. pyogenes SKKanGAS growth inhibitors in kanamycin, primary screen, streptokinase expression inhibitor project, SKKanGAS strain, BacTiter-Glo luminescence | 6 h | inhibition, % at 7.5 µM | actives 1.3% (n = 300,000) | AID 1662, 2009;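 active = mean replicate score, as percent of positive control median, at least 50; inconclusive = mean below 50 but one replicate at or above 50; inactive = mean and every replicate below 50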;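 also: strain carries kanamycin resistance gene driven by streptokinase promoter and grows in 40 µg/ml kanamycin; loss of luminescence reflects streptokinase promoter inhibition or plain growth inhibition; 0% = median of DMSO wells and 100% = positive control at its reference dose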
# PfHsp90 yeast 2 – growth inhibition of PfHsp90-expressing yeast, primary screen, antimalarial PfHsp90 inhibitor project, S. cerevisiae, BacTiter-Glo luminescence, single point, set 2 | BacTiter-Glo ATP, 48 h; yeast lacking PDR1 and PDR3 efflux regulators | inhibition, % at 9.4 µM | actives 0.32% (n = 310,000);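 active = every replicate shows inhibition above about 80%, whatever the replicate mean, limit read from the data; inconclusive = mean inhibition reaches the set limit but some replicate falls short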;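 also: 0% = DMSO neutral controls and 100% = 20 µM radicicol positive controls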
# PglD DTNB – C. jejuni PglD acetyltransferase inhibitors, primary screen, biochemical, DTNB colorimetric, single point; UDP-N-acetylbacillosamine N-acetyltransferase PglD (Campylobacter jejuni); purified PglD enzyme, DTNB colorimetric CoA detection; inhibition, % at 12.5 µM; actives 0.098% (n = 360,000); AID 602405, 2012; in the data active = inhibition above about 16%, passing the limit was not always enough; inconclusive = no clear call, values can overlap the other calls
# Rtt109 Vps75 – inhibitors of C. albicans Rtt109/Vps75 HAT, primary screen, biochemical, ThioGlo CoA-SH fluorescence, plate reader; Histone acetyltransferase RTT109 (Candida albicans (strain SC5314 / ATCC MYA-2876)), …; purified Rtt109/Vps75, 4 h; inhibition, % at 34.9 µM; actives 0.16% (n = 330,000);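 active = inhibition of at least 50% in every replicate; inconclusive = best replicate reaches 50% inhibition but some replicates fall short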
# Target sequence (Q5AAJ8 whole entry, looked up): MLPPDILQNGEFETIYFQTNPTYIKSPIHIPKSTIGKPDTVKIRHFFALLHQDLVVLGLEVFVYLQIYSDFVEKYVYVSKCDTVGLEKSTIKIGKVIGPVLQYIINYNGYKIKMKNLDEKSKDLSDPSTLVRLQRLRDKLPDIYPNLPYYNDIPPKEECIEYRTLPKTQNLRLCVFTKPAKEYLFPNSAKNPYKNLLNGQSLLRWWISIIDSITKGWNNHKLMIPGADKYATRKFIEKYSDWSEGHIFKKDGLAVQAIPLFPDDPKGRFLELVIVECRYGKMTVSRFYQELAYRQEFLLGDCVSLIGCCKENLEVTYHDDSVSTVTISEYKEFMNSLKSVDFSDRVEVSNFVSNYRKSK
# CSC inhib – cancer stem cell viability inhibitors, primary screen, luminescence. cancer stem cell-like cells viability. actives 1.1% (n = 300,000). inhibition, % at 7.5 µM; in the data active = inhibition above about 75%; inconclusive = no clear call, values can overlap the other calls; tested in HMLE shEcad cells
# FN deposit inh – inhibitors of fibronectin matrix deposition, primary screen, AH1F cells, Alexa488-fibronectin fluorescence, plate reader. AID 743247, 2014. AH1F fibroblasts, overnight. inhibition, % at 12.6 µM. actives 0.086% (n = 350,000);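 active = mean inhibition across replicates of 30% or more, regardless of how many single replicates reach that level; inconclusive = mean under 30% yet at least half of replicates reach 30%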;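 also: positive control wells lacked labelled fibronectin entirely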
#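 Schedule: 1 h cell adhesion before compound, then overnight fibronectin incubation; test system: AH1F fibroblast monolayer depositing Alexa488-labelled fibronectin into matrix; quantity: 10000 AH1F cells per well; probe or stimulus: fluorescent fibronectin at 24 nM final; signal: fluorescence, ex 485 nm, em 525 nm; evaluation: percent inhibition as loss of matrix-bound fibronectin fluorescence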
# Active calls of the source: *; i = inactive; u = inconclusive; x = no result shown.
SMILES,SKKanGAS inh,PfHsp90 yeast 2,PglD DTNB,Rtt109 Vps75,CSC inhib,FN deposit inh
O=[N+]([O-])c1ccc(N=Nc2c(Cl)cc(O)cc2Cl)cc1,50.3*,131.2*,-3.1,0.5,110.1*,14.1
C/C(=N\NC(=O)c1c(Cl)c(C)nn1C)c1cccc(NC(=O)COc2ccccc2)c1,12.3,-6.7,1.1,-0.4,x,1.1
CCCc1ccc(C(=O)NNC(=O)c2ccc(Br)cc2)cc1,11.6,7.7,9.7,-1.3,-20.4,-0.8
Nc1ccc(Nc2nc3ccccc3[nH]2)cc1,5.9,-2.4,5.1,1.8,-8.0,1.7
CC(=O)N(C)C[C@@H]1Oc2ncc(-c3cccc(F)c3)cc2C(=O)N([C@@H](C)CO)C[C@@H]1C,x,x,3.8,x,x,-6.9
CCc1cc(C(=O)Cc2ccc(F)cc2)c(O)cc1O,-3.2,16.7,2.9,2.5,41.4,x
NCC[C@@H]1CC[C@@H](NC(=O)C2CCC2)[C@@H](CO)O1,x,x,-1.6,x,x,2.0
CC(C)(C)c1ccc(OCCCC(=O)NC2=NCCS2)cc1,62.3*,-7.8,6.1,2.9,15.6,17.4
CNC(=O)C[C@@H]1CC[C@H]2[C@H](COc3ccc(NC(=O)C(C)C)cc3C(=O)N2C)O1,x,x,0.3,x,x,-10.1
COc1ccccc1S(=O)(=O)N1CC[C@H]2[C@H](CO)Nc3ccc(Br)cc3[C@H]21,x,x,-0.8,x,x,8.1
COc1ccc(NC(=O)/C(Cl)=C(/Cl)S(=O)Cc2ccc(Cl)cc2)cn1 (centres undefined),x,106.5*,x,2.1,x,55.3*
O=C(NC(=S)Nc1cc(-c2nc3ccccc3[nH]2)ccc1Cl)c1ccc2c(c1)OCO2,15.5,-18.9,-1.0,-7.0,94.1*,3.7
Cc1onc(-c2ccccc2Cl)c1C(=O)NCc1cccnc1,-1.9,-1.2,-5.0,2.6,6.2,12.5
O=S1(=O)CC(O)C(NCc2cccnc2)C1 (centres undefined),-1.9,4.7,2.8,65.0*,-8.1,x
CCc1cnc(N2[C@H](C#N)[C@H](c3ccc(-c4cccc(F)c4)cc3)[C@@H]2CO)s1,x,x,0.5,x,x,-5.7
COC(=O)c1cccc(NC(=S)NCc2ccc(Cl)cc2)c1,61.7*,2.8,-5.8,-0.3,-8.0,x
CC1(C)C2CC[C@]3(C)C(CC=C4[C@@H]5C[C@@](C)(CO)[C@@H](O)C[C@]5(C(=O)O)CC[C@]43C)[C@@]2(C)CC[C@@H]1O (some centres undefined),4.8,x,0.9,x,-12.9,x
CC(C)NC(=O)Nc1ccc2c(c1)C(=O)N([C@@H](C)CO)C[C@@H](C)[C@H](CN(C)C(=O)Cc1ccccc1)OCCCC[C@@H](C)O2,x,x,-50.9,x,x,-9.8
CC(C)C[C@H](NC(=O)c1[nH]cnc1C(=O)Nc1ccccc1)C(=O)OC(C)(C)C,62.6*,-43.7,7.6,-1.2,-15.4,-1.0
C[C@H]1CN([C@@H](C)CO)C(=O)c2cccc(NS(=O)(=O)c3ccccc3)c2O[C@H]1CN(C)Cc1ccc(-c2ccccc2)cc1,x,x,1.2,x,x,x
CC(C)C(NS(=O)(=O)c1cccc2nsnc12)C(=O)NC1CCCCC1C (centres undefined),-6.9,6.0,0.1,-1.7,-8.1,x
O=c1cc2oc3cc(O)c(O)cc3c(-c3ccccc3[N+](=O)[O-])c-2cc1O,50.2*,82.9*,2.9,6.7,95.5*,6.5
CCC(=O)Nc1ccc2c(c1)C(=O)N(C)[C@H]1CC[C@H](CC(=O)N3CCCCC3)O[C@H]1CO2,x,x,4.3,x,x,-6.5
O=C(C[C@@H]1CC[C@@H]2[C@H](COC[C@H](O)CN2Cc2ccc(Oc3ccccc3)cc2)O1)Nc1nccs1,x,x,-0.3,x,x,-21.1
CO[C@@H]1CN(C)C(=O)c2ccc(NS(=O)(=O)c3cccc(F)c3)cc2OC[C@@H](C)N(C(=O)Cc2cccnc2)C[C@H]1C,x,x,-1.8,x,x,-4.3
SMILES,SKKanGAS inh,PfHsp90 yeast 2,PglD DTNB,Rtt109 Vps75,CSC inhib,FN deposit inh
O=C(Nc1nc2ccccc2n1CCN1CCOCC1)c1ccc(Cn2cc([N+](=O)[O-])cn2)o1,26.8,x,0.3,-32.9,-14.6,6.2
CCc1ccccc1OCC(=O)Nc1nc(-c2cccnc2)cs1,101.6*,74.5,-5.0,2.0,39.6,3.7
COc1ccc(C2CC(O)(c3ccccc3)Oc3c(C)ccc(C)c32)cc1 (centres undefined),89.1*,u,-1.7,-1.5,x,0.2
N#Cc1ccc(-c2ccccc2)nc1SCC(=O)c1cc2ccccc2oc1=O,108.8*,-1.1,2.5,3.0,20.3,27.3
CC(C)NC(=O)N(C)C[C@@H]1Oc2ccc(NC(=O)Cc3cn(C)c4ccccc34)cc2C(=O)N([C@H](C)CO)C[C@H]1C,x,x,25.6*,x,x,x
CC1CCc2nc3ccccc3c(C(=O)OCC(=O)N3CCc4ccccc43)c2C1 (centres undefined),13.2,-0.3,x,2.4,3.7,x
CCCCOC(=O)c1ccc(NC(=S)N2CCN(c3ncc4c(=O)c(C(=O)O)cn(CC)c4n3)CC2)cc1,91.6*,33.9,2.6,2.2,20.7,-3.7
O=C1CC(c2cc(Br)ccc2F)c2cc3c(cc2N1)CCC3 (centres undefined),-4.1,5.3,0.7,5.3,82.4*,x
O=C(O)c1ccc(-n2cccc2/C=C2/SC(=O)N(CC(=O)N3CCCC3)C2=O)cc1,4.6,14.7,-4.7,-3.6,-0.7,2.1
CCCCCCSc1cc(-c2nc3cnccn3c2NCc2ccccc2)ccc1OC,65.2*,-38.0,-0.4,-6.9,x,x
C[C@H](NC(=O)C[C@@H]1C=C[C@@H](NC(=O)C2CCOCC2)[C@H](CO)O1)c1ccccc1,x,x,-0.9,x,x,x
Cc1noc(C)c1S(=O)(=O)N(C)C[C@H]1OCCCC[C@H](C)Oc2ccc(N(C)C)cc2C(=O)N([C@H](C)CO)C[C@@H]1C,x,x,-0.4,x,x,13.2
O=C(Cc1ccccc1)N/N=C/c1cc(Br)cc(Cl)c1O,97.3*,9.3,x,-4.5,20.3,8.3
O=c1c(Cl)c(NCc2ccccc2Cl)cnn1C12CC3CC(CC(C3)C1)C2,4.5,15.7,x,-7.7,95.5*,1.1
CC1CN(C(=O)c2cc3c(=O)n4ccccc4nc3n2C)CC(C)O1 (centres undefined),2.7,1.7,3.3,i,-13.0,36.4*
O=C(CSc1nc(NS(=O)(=O)c2ccccc2)cc(=O)[nH]1)Nc1ccc(Cl)cc1,x,-5.8,x,-0.2,x,-7.2
CN(C)CCOc1ccc(-c2c(-c3ccccc3)sc3ccccc23)cc1,x,14.7,2.0,12.3,142.1*,14.1
